Assay results reported in ChEMBL document CHEMBL1833914, “Smardaesidins A-G, isopimarane and 20-nor-isopimarane diterpenoids from Smardaea sp., a fungal endophyte of the moss Ceratodon purpureus” (J Nat Prod, 2011).
The source made the active and inactive calls. No cut-off for these calls is given here.

Tests used:
NCI-H460 [1] = assay: Cytotoxicity against human NCI-H460 cells at 10 uM after 72 hrs by Alamar blue assay; type: functional, cell-based
SF-268 [2] = assay: Cytotoxicity against human SF268 cells at 10 uM after 72 hrs by Alamar blue assay; type: functional, cell-based
MCF7 [3] = assay: Cytotoxicity against human MCF7 cells at 10 uM after 72 hrs by Alamar blue assay; type: functional, cell-based
PC-3M = assay: Cytotoxicity against human PC3M cells at 10 uM after 72 hrs by Alamar blue assay; type: functional, cell-based
MDA-MB-231 [4] = assay: Cytotoxicity against human MDA-MB-231 cells at 10 uM after 72 hrs by Alamar blue assay; type: functional, cell-based
NCI-H460 [5] = assay: Cytotoxicity against human NCI-H460 cells after 72 hrs by Alamar blue assay; type: functional, cell-based; settings: NCI-H460, 72 h
SF-268 [6] = assay: Cytotoxicity against human SF268 cells after 72 hrs by Alamar blue assay; type: functional, cell-based; settings: SF-268, 72 h
MCF7 [7] = assay: Cytotoxicity against human MCF7 cells after 72 hrs by Alamar blue assay; type: functional, cell-based; settings: MCF7, 72 h
MDA-MB-231 [8] = assay: Cytotoxicity against human MDA-MB-231 cells after 72 hrs by Alamar blue assay; type: functional, cell-based; settings: MDA-MB-231, 72 h
[9] = Cytotoxicity against human PC3M cells after 72 hrs by Alamar blue assay; type: functional, cell-based; settings: PC-3M
PC-3 = assay: Cytotoxicity against human PC3 cells after 72 hrs by Alamar blue assay; type: functional, cell-based; settings: PC-3, 72 h
MIA PaCa-2 = assay: Cytotoxicity against human MIAPaCa2 cells after 72 hrs by Alamar blue assay; type: functional, cell-based; settings: MIA PaCa-2, 72 h
WI-38 = assay: Cytotoxicity against human WI38 cells after 72 hrs by Alamar blue assay; type: cell-based; settings: WI-38, 72 h
MDA-MB-231 [10] = assay: Inhibition of human MDA-MB-231 cell migration at 2 uM after 40 hrs by wound-healing assay; type: functional, cell-based
Summary of the method: (§1)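 Wound-healing assay: MDA-MB-231 cells grown in DMEM/Ham's F-12 with 10% FBS and gentamicin (50 μg/mL) at 37 °C, 5% CO2. Cells seeded at 150 000/well and grown 24 h to >90% confluent monolayer. Monolayer scratched with toothpick, washed with PBS, fresh medium added, compound in DMSO added in duplicate, 40 h. LY294002 7.5 μM positive control. Wound area measured by ImageJ from three photos per well.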

MDA-MB-231 [11] = assay: Inhibition of human MDA-MB-231 cell migration after 40 hrs by wound-healing assay; type: functional, cell-based; settings: MDA-MB-231, 40 h; summary of the method: as §1
MDA-MB-231 [12] = assay: Antiproliferative activity against human MDA-MB-231 cells after 72 hrs by Alamar blue assay; type: functional, cell-based; settings: MDA-MB-231, 72 h
Summary of the method: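 alamarBlue proliferation/survival read-out in MDA-MB-231 after 72 h exposure. Reagent added to 10% final, 4 h incubation, fluorescence at ex 560/em 590 nm as percent of DMSO vehicle; IC50 and IC25 reported as mean ± error.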

MDA-MB-231 [13] = assay: Inhibition of human MDA-MB-231 cell migration at 5 uM after 40 hrs by wound-healing assay; type: functional, cell-based; summary of the method: as §1

Compound | Activity (NCI-H460 [1]) | Activity (SF-268 [2]) | Activity (MCF7 [3]) | Activity (PC-3M) | Activity (MDA-MB-231 [4]) | IC50 (NCI-H460 [5]) | IC50 (SF-268 [6]) | IC50 (MCF7 [7]) | IC50 (MDA-MB-231 [8]) | IC50 [9] | IC50 (PC-3) | IC50 (MIA PaCa-2) | IC50 (WI-38) | inhibition (MDA-MB-231 [10]) | IC50 (MDA-MB-231 [11]) | IC25 (MDA-MB-231 [12]) | IC50 (MDA-MB-231 [12]) | inhibition (MDA-MB-231 [13])
C=C[C@]1(C)C=C2C(=O)[C@@]3(OC(C)=O)OC(=O)[C@@]4(CCCC(C)(C)[C@H]34)[C@@]2(O)CC1 | Active | Active | Active | Active | Active | 2.8 µM | 4.9 µM | 2 µM | 2.5 µM | 2.7 µM | – | – | – | – | – | – | – | –
COc1cccc2c1C(=O)c1c(O)c3c(c(O)c1C2=O)C[C@@](O)(C(=O)CO)C[C@@H]3O[C@H]1C[C@H](N)[C@H](O)[C@H](C)O1 [DOXORUBICIN] | – | – | – | – | – | 0.3 µM | 0.6 µM | 0.4 µM | 0.5 µM | – | 0.3 µM | 0.3 µM | 0.8 µM | – | – | – | – | –
C=C[C@]1(C)C=C2C(=O)[C@@]3(O)OC(=O)[C@@]4(CCCC(C)(C)[C@H]34)[C@@]2(O)CC1 [SPHAEROPSIDIN A] | Active | Active | Active | Active | Active | 1.9 µM | 2.1 µM | 3 µM | 1.4 µM | 2.4 µM | 2.5 µM | 2 µM | 3.7 µM | Active | 1.5 µM | 1.5 µM | 3 µM | –
C=C[C@]1(C)C=C2C(=O)[C@@]3(O)OC(=O)[C@@]4(CCCC(C)(C)[C@H]34)[C@@]2(O)[C@H](O)C1 [SPHAEROPSIDIN D] | Active | Active | Active | Active | Active | > 10 µM | 7.5 µM | > 10 µM | 3.7 µM | > 10 µM | 9.6 µM | 9 µM | > 10 µM | – | 4.8 µM | > 5 µM | > 5 µM | Active
